The values below come from ChEMBL document CHEMBL1149154, “Comparative molecular field analysis and comparative molecular similarity indices analysis of thalidomide analogues as angiogenesis inhibitors” (2004).

The species entered for this test is Rattus norvegicus. The test is described as follows: Inhibition of microvessel outgrowth in the rat aortic ring assay. It counts as functional, Aorta. Details: concentration or dose not given beside the values. In outline:
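Aortic 1 mm cross-sections from 6–8-week-old male Sprague–Dawley rats, periadventitial fat removed, embedded between Matrigel layers (37 °C, 5% CO2). Cultured 24 h in EGM-II, then switched to EBM-II with 2% FBS, amphotericin B and gentamicin. Compounds in DMSO added to medium daily for 4 days (vehicle 0.5% DMSO; carboxyamidotriazole positive control). Microvessel growth photographed on day 5.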

The Inhibition is the change of the read-out against control, counted positive when it falls. For the molecule `CC(C)(C)OC(=O)NCC(=O)OCN1C(=O)CCC(N2C(=O)c3ccccc3C2=O)C1=O` (centres undefined), the Inhibition came out at 40.25%. The result for `O=C1CCC(N2C(=O)c3ccc(O)c(O)c3C2=O)C(=O)N1` (centres undefined) reads 10.25%. Consider `CC(C)CCCC(C)C1CCC2C3CC=C4CC(OC(=O)CN5C(=O)CCC(N6C(=O)c7ccccc7C6=O)C5=O)CCC4(C)C3CCC12C` (centres undefined), for which the Inhibition was determined as 25.25%. For `O=C1NCCCC1N1C(=O)c2ccccc2S1(=O)=O` (centres undefined) [SUPIDIMIDE], the Inhibition is given as 4.5%.

On to `NC(=O)c1ccc[n+](CN2C(=O)CCC(N3C(=O)c4ccccc4C3=O)C2=O)c1.[Cl-]` (centres undefined), for which the Inhibition is on record as 29.67%. The result for `CC(C)(C)OC(=O)C(C(=O)NC(C(=O)O)C(=O)O)N1C(=O)c2ccccc2C1=O` (centres undefined) reads 13.25%.

Take `CC(C(=O)OCN1C(=O)CCC(N2C(=O)c3ccccc3C2=O)C1=O)N(C)C(=O)OC(C)(C)C` (centres undefined): the Inhibition turned out to be 56.5%.

On to `O=C1CCC(N2Cc3ccccc3C2=O)C(=O)N1` (centres undefined), for which the Inhibition is 11.25%.

For the molecule `O=C1CCC(N2C(=O)c3cc(O)c(O)cc3C2=O)C(=O)N1` (centres undefined), the Inhibition was 38.75%. The result for `O=C1c2cccc([N+](=O)[O-])c2C(=O)N1c1cn(-c2ccccc2)c(=O)[nH]c1=O` reads -23.33%; that for `CC(C)CCCC(C)C1CCC2C3CC=C4CC(OC(=O)N5C(=O)CCC(N6C(=O)c7ccccc7C6=O)C5=O)CCC4(C)C3CCC12C` (centres undefined), 50%. With `Cc1ccc(C)c2c1C(=O)N(c1ccc(F)cc1F)C2=O`, the Inhibition is 18%. As for `NC(=O)C(CCC(=O)O)N1C(=O)c2ccccc2C1=O` (centres undefined), the Inhibition was found to be 15.25%. In the case of `O=C(O)CN1C(=O)CCC(N2C(=O)c3ccccc3C2=O)C1=O` (centres undefined), the Inhibition turned out to be 39.75%.

Consider `O=C(O)C(C(=O)O)N1C(=O)c2ccccc2C1=O`, for which the Inhibition is -2%. The result for `O=C1c2ccccc2C(=O)N1c1ccc(F)cc1F` reads -4.75%.

For `NC(Cc1ccccc1)C(=O)OCN1C(=O)CCC(N2C(=O)c3ccccc3C2=O)C1=O` (centres undefined), the Inhibition worked out at 4%. The result for `O=C1c2c(F)c(F)c(F)c(F)c2C(=O)N1c1ccc(F)cc1F` reads 39.75%.

On to `COc1cc2c(cc1OC)C(=O)N(C1CCC(=O)NC1=O)C2=O` (centres undefined), for which the Inhibition is recorded as 23.25%. On to `Cl.NCC(=O)OCN1C(=O)CCC(N2C(=O)c3ccccc3C2=O)C1=O` (centres undefined), for which the Inhibition turned out to be 71.33%. The result for `CCC1(N2C(=O)c3c(F)c(F)c(F)c(F)c3C2=O)C(=O)NC(=O)N(c2ccccc2)C1=O` (centres undefined) reads 75.75%; that for `O=C1c2c(F)c(F)c(F)c(F)c2C(=O)N1c1cnc(O)nc1O`, 15.25%. Turning to `Nc1cccc2c1C(=O)N(C1CCC(=O)NC1=O)C2=O` (centres undefined) [POMALIDOMIDE], the Inhibition is given as 5.5%.

On to `O=C(O)CCC(NC(C(=O)O)N1C(=O)c2ccccc2C1=O)C(=O)O` (centres undefined), for which the Inhibition is given as 25.75%.

As to `COCN1C(=O)CCC(N2C(=O)c3ccccc3C2=O)C1=O` (centres undefined), the Inhibition was 13%. In the case of `O=C1CC(N2C(=O)c3ccccc3C2=O)C(=O)N1` (centres undefined), the Inhibition turned out to be 9.75%. Turning to `CC(C)(C)OC(=O)NC(Cc1ccccc1)C(=O)OCN1C(=O)CCC(N2C(=O)c3ccccc3C2=O)C1=O` (centres undefined), the Inhibition is listed as 33.75%.

As to `O=C1CCC(N2C(=O)c3ccccc3C2=O)C(=O)O1` (centres undefined), the Inhibition stood at 42%.

As for `CC(C)C(N)C(=O)OCN1C(=O)CCC(N2C(=O)c3ccccc3C2=O)C1=O.Cl` (centres undefined), the Inhibition is reported as 88%.

Take `NC(=O)CCC(C(=O)O)N1C(=O)c2ccccc2C1=O` (centres undefined) [2-PHTHALIMIDOGLUTARAMIC ACID]: the Inhibition was 1.75%. Regarding `O=C1CCC(N2C(=O)c3ccccc3C2=O)C(=O)N1CO` (centres undefined), the Inhibition is listed as 21%.

For the molecule `O=C1CCC(NC(=O)C(C(=O)O)N2C(=O)c3ccccc3C2=O)C(=O)N1` (centres undefined), the Inhibition is recorded as 11.67%. `[N-]=[N+]=NCN1C(=O)CCC(N2C(=O)c3ccccc3C2=O)C1=O` (centres undefined): the Inhibition is reported as 24.67%. For `CCC1(N2C(=O)c3cccc([N+](=O)[O-])c3C2=O)C(=O)NC(=O)N(c2ccccc2)C1=O` (centres undefined), the Inhibition is given as 1.75%. Consider `CCC1(N2C(=O)c3ccccc3C2=O)C(=O)NC(=O)N(c2ccccc2)C1=O` (centres undefined), for which the Inhibition is recorded as -0.5%. `O=C(O)CCC(C(=O)O)N1C(=O)c2ccccc2C1=O` (centres undefined): the Inhibition was determined as 10.75%. As for `O=C1NC(=O)C(N2C(=O)c3ccccc3C2=O)CC1O` (centres undefined), the Inhibition is 3.75%. Turning to `O=C1c2ccccc2C(=O)N1c1cnc(O)nc1O`, the Inhibition was found to be 5.75%. For `CCOCN1C(=O)CCC(N2C(=O)c3ccccc3C2=O)C1=O` (centres undefined), the Inhibition is recorded as 32%.
